pIC50: −log10 of the molar value. Activity calls are given as the source filed them. The calls are words filed in the database; no cut-off is given here.
Columns and labels:
[1] = test system: HT-29; assay: Antiproliferative activity against human HT-29 cells after 72 hrs by cell titer 96 assay; format: functional, cell-based; details: HT-29, 72 h
[2] = target: T1, Aurora kinase A (Homo sapiens) (UniProt O14965); assay: Inhibition of aurora A in human HCT116 cells assessed as reduction of phosphorylated histone H3 at ser10 level measured at 1.25 to 40 uM after 3 hrs by Western blot analysis; format: cell-based; details: HCT-116
T1 sequence (whole entry): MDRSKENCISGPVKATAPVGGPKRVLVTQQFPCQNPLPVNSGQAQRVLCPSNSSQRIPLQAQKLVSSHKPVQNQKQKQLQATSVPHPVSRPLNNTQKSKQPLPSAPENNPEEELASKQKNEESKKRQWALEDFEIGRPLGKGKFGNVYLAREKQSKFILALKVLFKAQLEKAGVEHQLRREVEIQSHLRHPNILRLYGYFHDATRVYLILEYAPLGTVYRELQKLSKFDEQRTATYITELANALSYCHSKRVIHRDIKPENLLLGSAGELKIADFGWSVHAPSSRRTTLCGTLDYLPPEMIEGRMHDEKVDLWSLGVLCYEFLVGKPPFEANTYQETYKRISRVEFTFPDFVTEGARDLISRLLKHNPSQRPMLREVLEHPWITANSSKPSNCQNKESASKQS
Procedure, shortened: (§1)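 HCT-116 cells were synchronized at G2/M with 200 ng/mL nocodazole for 17 h, then given inhibitor for a further 3.0 h. Cells were PBS-washed, boiled in 2× SDS sample buffer, and run on SDS-PAGE with immunoblotting. Rabbit antibodies detected pT288 Aurora A, total Aurora A, pS10 histone H3 and total H3; β-actin served as loading control.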

[3] = target: T1, Aurora kinase A (Homo sapiens); assay: Inhibition of aurora A in human HCT116 cells assessed as reduction of phosphorylated aurora A at Thr288 level measured at 1.25 to 40 uM after 3 hrs by Western blot analysis; format: cell-based; details: HCT-116; procedure, shortened: as §1
[4] = target: Cyclin-dependent kinase 1 (Homo sapiens) (UniProt P06493); assay: Inhibition of CDC2 at 1 uM by radiometric method
[5] = target: Cyclin-dependent kinase 2/cyclin A (Homo sapiens) (UniProt P24941+P20248+P78396); assay: Inhibition of CDK2/cyclinA at 1 uM by radiometric method; format: protein-complex assay
[6] = target: Serine/threonine-protein kinase Chk1 (Homo sapiens) (UniProt O14757); assay: Inhibition of CHK1 at 1 uM by radiometric method
[7] = Inhibition of CHK2 at 1 uM by radiometric method
[8] = target: Epidermal growth factor receptor (Homo sapiens) (UniProt P00533); assay: Inhibition of EGFR at 1 uM by radiometric method
[9] = test system: Epidermal growth factor receptor (Homo sapiens), P00533 [T790M]; assay: Inhibition of EGFR T790M mutant at 1 uM by radiometric method; format: protein assay
[10] = target: Fibroblast growth factor receptor 1 (Homo sapiens) (UniProt P11362); assay: Inhibition of FGFR1 at 1 uM by radiometric method
[11] = target: Receptor-type tyrosine-protein kinase FLT3 (Homo sapiens) (UniProt P36888); assay: Inhibition of FLT3 at 1 uM by radiometric method
[12] = target: Insulin-like growth factor 1 receptor (Homo sapiens) (UniProt P08069); assay: Inhibition of IGF1R at 1 uM by radiometric method
[13] = target: Tyrosine-protein kinase JAK2 (Homo sapiens) (UniProt O60674); assay: Inhibition of JAK2 at 1 uM by radiometric method
[14] = target: Mitogen-activated protein kinase 14 (Homo sapiens) (UniProt Q16539); assay: Inhibition of MAPK14 at 1 uM by radiometric method
[15] = target: Hepatocyte growth factor receptor (Homo sapiens) (UniProt P08581); assay: Inhibition of c-Met at 1 uM by radiometric method
[16] = target: PI3-kinase p110-alpha/p85-alpha (Homo sapiens) (UniProt P27986+P42336); assay: Inhibition of PI3K (p110alpha/p85-alpha) at 1 uM by radiometric method; format: protein-complex assay
[17] = target: PI3K p110 beta/p85 alpha (Homo sapiens) (UniProt P27986+P42338); assay: Inhibition of PI3K (p110beta/p85-alpha) at 1 uM by radiometric method; format: protein-complex assay
[18] = target: Serine/threonine-protein kinase B-raf (Homo sapiens) (UniProt P15056); assay: Inhibition of b-Raf at 1 uM by radiometric method
[19] = test system: Serine/threonine-protein kinase B-raf (Homo sapiens), P15056 [V600E]; assay: Inhibition of b-Raf V600E mutant at 1 uM by radiometric method
[20] = target: Vascular endothelial growth factor receptor 2 (Homo sapiens, UniProt P35968); assay: Inhibition of VEGFR2 at 1 uM by radiometric method
[21] = target: Mast/stem cell growth factor receptor Kit (Homo sapiens, UniProt P10721); assay: Inhibition of c-Kit by radiometric method
[22] = target: Platelet-derived growth factor receptor beta (Homo sapiens, UniProt P09619); assay: Inhibition of PDGFRbeta by radiometric method
[23] = target: T2, Macrophage colony-stimulating factor 1 receptor (Homo sapiens, UniProt P07333); assay: Inhibition of CSF1R by radiometric method
[24] = target: T2, Macrophage colony-stimulating factor 1 receptor; details: 1 uM
[25] = target: Tyrosine-protein kinase Lck (Homo sapiens) (UniProt P06239); assay: Inhibition of LCK at 1 uM by KINOMEscan binding assay
[26] = target: Proto-oncogene tyrosine-protein kinase receptor Ret (Homo sapiens) (UniProt P07949); assay: Inhibition of RET at 1 uM by KINOMEscan binding assay
[27] = target: Epithelial discoidin domain-containing receptor 1 (Homo sapiens) (UniProt Q08345); assay: Inhibition of DDR1 at 1 uM by KINOMEscan binding assay
[28] = target: Rhodopsin kinase GRK7 (Homo sapiens) (UniProt Q8WTQ7); assay: Inhibition of GRK7 at 1 uM by KINOMEscan binding assay
[29] = target: Muscle, skeletal receptor tyrosine-protein kinase (Homo sapiens) (UniProt O15146); assay: Inhibition of MUSK at 1 uM by KINOMEscan binding assay
[30] = target: Tyrosine-protein kinase Mer (Homo sapiens) (UniProt Q12866); assay: Inhibition of MERTK at 1 uM by KINOMEscan binding assay
[31] = target: Phosphorylase b kinase gamma catalytic chain, skeletal muscle/heart isoform (Homo sapiens) (UniProt Q16816); assay: Inhibition of PHKG1 at 1 uM by KINOMEscan binding assay
[32] = target: Mitogen-activated protein kinase kinase kinase kinase 3 (Homo sapiens) (UniProt Q8IVH8); assay: Inhibition of MAP4K3 at 1 uM by KINOMEscan binding assay
Mitogen-activated protein kinase kinase kinase kinase 3 (Homo sapiens), sequence (Q8IVH8 whole entry): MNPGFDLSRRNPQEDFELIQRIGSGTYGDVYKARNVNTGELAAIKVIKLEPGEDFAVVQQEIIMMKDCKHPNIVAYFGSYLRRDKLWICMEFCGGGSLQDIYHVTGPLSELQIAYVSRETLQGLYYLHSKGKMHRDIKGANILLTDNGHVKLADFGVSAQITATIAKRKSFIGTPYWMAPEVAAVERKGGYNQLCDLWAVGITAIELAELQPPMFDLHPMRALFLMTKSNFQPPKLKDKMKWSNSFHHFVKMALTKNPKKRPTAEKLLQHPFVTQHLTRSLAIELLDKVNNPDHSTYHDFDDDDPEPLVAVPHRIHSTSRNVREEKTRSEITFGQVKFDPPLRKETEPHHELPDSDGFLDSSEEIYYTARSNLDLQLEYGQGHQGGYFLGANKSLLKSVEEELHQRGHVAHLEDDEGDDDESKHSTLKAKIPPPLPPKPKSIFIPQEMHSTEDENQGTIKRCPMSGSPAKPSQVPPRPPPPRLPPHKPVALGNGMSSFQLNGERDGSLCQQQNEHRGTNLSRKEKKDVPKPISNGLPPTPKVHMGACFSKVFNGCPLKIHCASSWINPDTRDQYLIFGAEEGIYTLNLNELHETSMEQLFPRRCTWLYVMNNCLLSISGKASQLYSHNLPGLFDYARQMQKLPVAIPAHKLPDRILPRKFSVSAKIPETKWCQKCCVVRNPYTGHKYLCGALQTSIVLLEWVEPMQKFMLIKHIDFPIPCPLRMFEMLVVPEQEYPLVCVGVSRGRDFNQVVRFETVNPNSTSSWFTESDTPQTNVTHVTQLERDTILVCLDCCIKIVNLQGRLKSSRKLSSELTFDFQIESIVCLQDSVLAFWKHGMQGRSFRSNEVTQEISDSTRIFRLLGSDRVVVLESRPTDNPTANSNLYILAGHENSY

T2 sequence (P07333 whole entry): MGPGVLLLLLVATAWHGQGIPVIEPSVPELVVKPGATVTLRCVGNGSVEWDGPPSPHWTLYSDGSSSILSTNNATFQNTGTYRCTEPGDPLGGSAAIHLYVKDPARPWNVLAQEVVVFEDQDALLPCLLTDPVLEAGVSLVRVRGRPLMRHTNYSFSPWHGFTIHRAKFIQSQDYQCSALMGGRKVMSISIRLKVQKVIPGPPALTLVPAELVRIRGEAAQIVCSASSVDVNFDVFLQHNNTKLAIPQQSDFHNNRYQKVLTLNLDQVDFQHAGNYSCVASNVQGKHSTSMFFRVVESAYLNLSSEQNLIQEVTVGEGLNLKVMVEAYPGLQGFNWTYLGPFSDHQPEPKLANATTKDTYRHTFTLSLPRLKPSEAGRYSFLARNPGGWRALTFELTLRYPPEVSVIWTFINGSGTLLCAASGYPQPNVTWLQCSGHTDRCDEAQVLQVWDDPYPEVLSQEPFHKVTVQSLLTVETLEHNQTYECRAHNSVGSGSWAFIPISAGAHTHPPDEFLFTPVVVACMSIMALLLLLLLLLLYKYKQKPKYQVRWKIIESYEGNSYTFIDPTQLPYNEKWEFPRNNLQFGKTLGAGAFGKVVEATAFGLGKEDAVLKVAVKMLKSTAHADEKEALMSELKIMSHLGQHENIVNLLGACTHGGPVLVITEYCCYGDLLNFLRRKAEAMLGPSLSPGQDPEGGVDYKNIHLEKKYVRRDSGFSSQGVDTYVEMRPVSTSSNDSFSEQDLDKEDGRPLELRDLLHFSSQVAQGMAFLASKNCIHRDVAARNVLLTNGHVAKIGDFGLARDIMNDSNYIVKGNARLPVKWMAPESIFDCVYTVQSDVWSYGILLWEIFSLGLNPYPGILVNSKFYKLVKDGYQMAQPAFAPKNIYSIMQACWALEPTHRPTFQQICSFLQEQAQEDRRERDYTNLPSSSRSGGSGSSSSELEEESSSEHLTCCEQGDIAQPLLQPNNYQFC
Mast/stem cell growth factor receptor Kit, sequence (P10721 whole entry): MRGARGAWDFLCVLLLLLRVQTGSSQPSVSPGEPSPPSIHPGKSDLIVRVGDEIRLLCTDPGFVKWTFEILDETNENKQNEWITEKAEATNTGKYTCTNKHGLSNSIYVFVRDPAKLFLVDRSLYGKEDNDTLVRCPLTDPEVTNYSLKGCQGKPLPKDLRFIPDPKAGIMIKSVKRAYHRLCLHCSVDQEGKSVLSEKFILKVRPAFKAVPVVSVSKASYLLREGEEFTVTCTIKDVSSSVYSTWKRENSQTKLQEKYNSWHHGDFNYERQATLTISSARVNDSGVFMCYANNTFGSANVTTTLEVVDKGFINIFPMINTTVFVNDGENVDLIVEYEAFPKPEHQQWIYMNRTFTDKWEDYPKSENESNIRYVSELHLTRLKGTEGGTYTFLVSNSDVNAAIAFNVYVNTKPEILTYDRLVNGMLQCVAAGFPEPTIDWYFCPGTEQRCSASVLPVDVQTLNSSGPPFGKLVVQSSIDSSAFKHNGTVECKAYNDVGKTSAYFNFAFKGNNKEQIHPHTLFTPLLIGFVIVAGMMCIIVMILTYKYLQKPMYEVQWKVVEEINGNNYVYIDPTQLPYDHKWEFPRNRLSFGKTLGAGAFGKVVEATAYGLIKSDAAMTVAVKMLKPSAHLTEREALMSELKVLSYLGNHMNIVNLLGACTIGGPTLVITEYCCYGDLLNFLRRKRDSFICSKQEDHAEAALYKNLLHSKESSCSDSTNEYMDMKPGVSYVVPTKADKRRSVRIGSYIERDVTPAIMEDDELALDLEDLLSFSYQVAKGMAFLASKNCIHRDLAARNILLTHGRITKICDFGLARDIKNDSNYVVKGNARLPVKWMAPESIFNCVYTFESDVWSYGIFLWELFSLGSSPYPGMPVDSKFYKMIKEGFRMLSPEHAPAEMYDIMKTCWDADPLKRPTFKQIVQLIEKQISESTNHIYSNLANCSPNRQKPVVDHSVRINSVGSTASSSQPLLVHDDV
Platelet-derived growth factor receptor beta, sequence (P09619 whole entry): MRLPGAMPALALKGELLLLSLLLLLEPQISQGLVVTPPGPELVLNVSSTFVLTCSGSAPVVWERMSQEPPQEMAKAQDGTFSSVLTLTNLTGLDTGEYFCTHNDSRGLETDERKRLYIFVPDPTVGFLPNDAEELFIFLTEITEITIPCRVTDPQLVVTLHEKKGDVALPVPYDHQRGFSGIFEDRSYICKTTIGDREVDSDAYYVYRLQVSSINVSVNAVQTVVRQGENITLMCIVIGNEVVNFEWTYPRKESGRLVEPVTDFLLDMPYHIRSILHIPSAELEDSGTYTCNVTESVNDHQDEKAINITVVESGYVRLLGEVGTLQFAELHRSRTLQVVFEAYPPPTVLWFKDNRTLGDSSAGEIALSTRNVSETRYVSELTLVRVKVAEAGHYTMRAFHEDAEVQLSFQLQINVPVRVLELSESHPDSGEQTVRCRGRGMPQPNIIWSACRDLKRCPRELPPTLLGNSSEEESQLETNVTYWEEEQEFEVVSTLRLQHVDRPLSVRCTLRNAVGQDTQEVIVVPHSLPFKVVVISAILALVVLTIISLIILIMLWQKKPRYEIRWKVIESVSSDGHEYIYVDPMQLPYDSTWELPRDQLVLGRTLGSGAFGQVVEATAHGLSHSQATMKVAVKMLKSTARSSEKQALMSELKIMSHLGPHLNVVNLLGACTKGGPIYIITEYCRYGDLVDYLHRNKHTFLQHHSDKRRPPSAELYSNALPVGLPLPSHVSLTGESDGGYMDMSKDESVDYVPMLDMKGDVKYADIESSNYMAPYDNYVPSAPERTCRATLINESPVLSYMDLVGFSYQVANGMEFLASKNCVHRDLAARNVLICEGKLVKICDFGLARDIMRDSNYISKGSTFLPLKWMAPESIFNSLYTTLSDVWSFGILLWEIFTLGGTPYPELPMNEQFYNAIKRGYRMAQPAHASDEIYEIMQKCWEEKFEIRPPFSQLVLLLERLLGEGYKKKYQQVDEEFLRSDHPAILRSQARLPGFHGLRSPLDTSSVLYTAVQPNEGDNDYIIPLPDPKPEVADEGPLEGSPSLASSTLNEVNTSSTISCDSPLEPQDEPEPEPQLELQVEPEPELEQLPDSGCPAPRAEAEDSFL
Fibroblast growth factor receptor 1 (Homo sapiens), sequence (P11362 22-822 limits assumed): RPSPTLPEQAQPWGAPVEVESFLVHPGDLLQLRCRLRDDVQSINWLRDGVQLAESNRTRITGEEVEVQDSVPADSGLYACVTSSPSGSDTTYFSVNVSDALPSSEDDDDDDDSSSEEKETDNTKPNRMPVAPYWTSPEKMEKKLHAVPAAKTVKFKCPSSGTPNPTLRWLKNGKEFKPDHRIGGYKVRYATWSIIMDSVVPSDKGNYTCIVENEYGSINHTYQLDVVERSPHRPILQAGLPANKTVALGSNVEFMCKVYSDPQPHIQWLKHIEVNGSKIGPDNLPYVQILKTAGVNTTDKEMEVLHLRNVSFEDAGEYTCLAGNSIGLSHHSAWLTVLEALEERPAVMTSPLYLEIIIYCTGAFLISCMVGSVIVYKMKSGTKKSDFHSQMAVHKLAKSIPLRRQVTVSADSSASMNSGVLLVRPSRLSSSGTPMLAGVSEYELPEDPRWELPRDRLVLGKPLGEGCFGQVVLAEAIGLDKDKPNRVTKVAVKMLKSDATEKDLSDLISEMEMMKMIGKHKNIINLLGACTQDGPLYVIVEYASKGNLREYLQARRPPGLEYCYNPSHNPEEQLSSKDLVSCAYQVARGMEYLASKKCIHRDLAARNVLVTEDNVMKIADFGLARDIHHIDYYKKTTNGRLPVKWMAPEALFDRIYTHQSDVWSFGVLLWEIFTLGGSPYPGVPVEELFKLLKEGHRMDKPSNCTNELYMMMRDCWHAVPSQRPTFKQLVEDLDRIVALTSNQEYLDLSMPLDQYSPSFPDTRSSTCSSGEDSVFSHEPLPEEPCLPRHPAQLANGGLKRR
Cyclin-dependent kinase 1 (Homo sapiens), sequence (P06493 whole entry, looked up): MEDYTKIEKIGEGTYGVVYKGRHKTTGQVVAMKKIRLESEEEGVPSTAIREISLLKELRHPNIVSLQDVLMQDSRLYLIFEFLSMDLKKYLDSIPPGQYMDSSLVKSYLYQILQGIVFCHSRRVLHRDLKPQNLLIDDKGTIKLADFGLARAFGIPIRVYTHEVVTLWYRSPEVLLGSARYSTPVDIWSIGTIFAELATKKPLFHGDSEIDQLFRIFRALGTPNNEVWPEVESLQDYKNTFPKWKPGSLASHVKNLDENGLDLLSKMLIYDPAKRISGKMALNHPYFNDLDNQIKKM

Compound: CN(C)CCCc1c(/C=C2\C(=O)Nc3ccc(NS(=O)(=O)c4ccccc4)cc32)[nH]c2c1C(=O)CCC2
- pIC50 [1]: 5.53
- inhibition [2]: Active
- inhibition [3]: inactive
- inhibition [4]: 12%
- inhibition [5]: 46%
- inhibition [6]: 58%
- inhibition [7]: 56%
- inhibition [8]: 4%
- inhibition [9]: 8%
- inhibition [10]: 41%
- inhibition [11]: 95%
- inhibition [12]: 6%
- inhibition [13]: -3%
- inhibition [14]: 11%
- inhibition [15]: 32%
- inhibition [16]: 5%
- inhibition [17]: -2%
- inhibition [18]: 2%
- inhibition [19]: -4%
- inhibition [20]: 51%
- pIC50 [21]: > 6.00
- pIC50 [22]: > 6.00
- pIC50 [23]: > 6.00
- inhibition [24]: 56%
- residual activity [25]: < 10%
- residual activity [26]: < 10%
- residual activity [27]: < 10%
- residual activity [28]: < 10%
- residual activity [29]: < 10%
- residual activity [30]: < 10%
- residual activity [31]: < 10%
- residual activity [32]: < 10%

Compound: CCOC(=O)CCc1c(/C=C2\C(=O)Nc3ccc(NS(=O)(=O)c4ccccc4)cc32)[nH]c2c1C(=O)CCC2
- pIC50 [1]: 5.49
- inhibition [2]: Active
- inhibition [3]: Active
- inhibition [4]: 33%
- inhibition [5]: 71%
- inhibition [6]: 10%
- inhibition [7]: 17%
- inhibition [8]: 5%
- inhibition [9]: 14%
- inhibition [10]: 77%
- inhibition [11]: 97%
- inhibition [12]: 24%
- inhibition [13]: 30%
- inhibition [14]: 4%
- inhibition [15]: 32%
- inhibition [16]: 11%
- inhibition [17]: 1%
- inhibition [18]: -1%
- inhibition [19]: 3%
- inhibition [20]: 74%
- pIC50 [21]: < 6.00
- pIC50 [22]: < 6.00
- pIC50 [23]: < 6.00
- inhibition [24]: 34%
- residual activity [25]: < 10%
- residual activity [26]: < 10%
- residual activity [27]: < 10%
- residual activity [28]: < 10%
- residual activity [29]: < 10%
- residual activity [30]: < 10%
- residual activity [31]: < 10%
- residual activity [32]: < 10%

From ChEMBL document CHEMBL1212904, “Discovery of pyrrole-indoline-2-ones as Aurora kinase inhibitors with a different inhibition profile” (J Med Chem, 2010)
